This note sets out measurements from PubChem BioAssay AID1943 (The Scripps Research Institute Molecular Screening Center, 2009).

About 500 (31%) of roughly 1,600 compounds were called active.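 The calls were made as follows: active = inhibition above the mean of all tested compounds plus 3 SD, cutoff set per campaign (cut at about 36% in these data); inactive = the rest.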 A selection follows.

This assay relates to Hepatitis C virus NS3 helicase. In words: blockers of HCV NS3 DNA unwinding – biochemical, Cy5 molecular beacon fluorescence, triplicate, confirmation (AID 1943). Conditions: at 10.9 µM, active compounds read high. In short, it runs like this: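 assay system = HCV NS3 helicase | medium = MOPS buffer pH 6.5 with MgCl2, DTT, Tween20 and BSA | compound dosing = single nominal final dose of 10.9 µM, DMSO vehicle | incubation = reads at 0 and 60 min post-ATP, 25 °C | detection = Cy5 fluorescence | read-out = % inhibition of unwinding | repeats = triplicate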
In the case of `Cc1ccc(/C=C/C(=O)Nc2ccc([N+](=O)[O-])c(NC(=O)/C=C/c3ccc(C)o3)c2)o1`, the inhibition was 62.1% (active).

Regarding `Clc1ccccc1CSc1nnc(-c2ccco2)c(-c2ccco2)n1`, the inhibition was 72% (active). Take `Cc1ccc(SC(CC(=O)c2ccc(C(C)(C)C)cc2)C(=O)O)cc1` (stereo not given): the inhibition is 74.6% (active). For `COc1ccc(NC(=O)CSc2ccc(-c3ccco3)nn2)c(OC)c1` the value was -10.9% (inactive). As to `CCOc1ccc(C(C(=O)NCCOC)N(CCOC)C(=O)CCC(=O)Nc2ccccn2)cc1` (stereo not given), the inhibition was -12.9% (inactive). The result for `O=c1c2c(-c3ccccc3)ccnc2[nH]n1-c1ccccc1` reads -13.5% (inactive). In the case of `Cc1ccc(C(=O)O)cc1-c1ccc(/C=C2\SC(=O)N(CC(=O)Nc3ccc4c(c3)OCO4)C2=O)o1`, the inhibition is 63.1% (active). The result for `COc1ccc(OCC(=O)Nc2nnc(-c3ccco3)s2)cc1` reads -10.9% (inactive); that for `Nc1ccc2nc3c(=O)[nH]c(=S)[nH]c3nc2c1`, 2.58% (inactive). As for `COc1ccccc1N1CCN(C(=O)CCS(=O)(=O)c2ccc3c(c2)NC(=O)C(C)S3)CC1` (stereo not given), the inhibition was -19.2% (inactive). The result for `CS(=O)(=O)c1ccc2c(c1)SC1=NC(=O)/C(=C/c3ccco3)C(=N)N12` reads 22.5% (inactive). For `COc1cc(/C=C2/C(=O)NN(c3cccc(Cl)c3)C2=O)cc(Br)c1O` the value was 57.7% (active). As for `O=C(CCCN1C(=O)/C(=C\c2ccco2)SC1=S)Nc1cccc2ccccc12`, the inhibition is 73.3% (active).

As to `O=[N+]([O-])c1cc(Cl)cc(/C=N/NC(=S)Nc2cc(S(=O)(=O)N3CCOCC3)ccc2Cl)c1O`, the inhibition was 94.9% (active). The result for `O=C(N/N=C/c1ccco1)c1csc2c1CCCC2` reads -9.79% (inactive); that for `CN(C)c1ccc(N/C=C/C(=O)C(F)(F)F)cc1`, 2.03% (inactive). On to `COc1ccc(/C=C/C(=O)c2cc(Br)ccc(=O)c2O)cc1`, for which the inhibition was 82.1% (active). For `Cc1cc(C)c2nc(-c3ccco3)cc(C(=O)O)c2c1` the value was 79.1% (active). For `CC(Oc1ccccc1)C(=O)Nc1oc(-c2ccco2)c(-c2ccco2)c1C#N` (stereo not given) the value was 61.5% (active); for `Cc1ccc(C2=N/C(=C\c3ccc(OS(=O)(=O)c4ccc(C)cc4)cc3)C(=O)O2)cc1`, 27.4% (inactive); for `COc1cccc(CNC(=O)c2nnn(CC(=O)Nc3cc(Cl)ccc3C)c2N)c1`, 3.98% (inactive). For `Brc1ccccc1C1Nc2cccc3cccc(c23)N1`, the inhibition was -7.38% (inactive).

Consider `CCOC(=O)C1=C(O)/C(=C/c2cc(C)n(-c3ccccc3)c2C)N=C1C`, for which the inhibition is -7.36% (inactive).

Regarding `CC(C)c1ccc(Nc2nnc(SCC(=O)c3nnc(-c4ccccc4)o3)s2)cc1`, the inhibition was 89.1% (active). As to `Cc1occc1C(=O)N/N=C/c1ccc(-c2cccc([N+](=O)[O-])c2)o1`, the inhibition is -10.4% (inactive).
